# Measurements of several laboratories.
# Lines come from different studies, so protocols differ.
# Read-out: metabolic stability
SMILES,system,setting,quantity,result
Cc1ccc(N(C)c2ccc(NC(=O)CN(C)c3ccccc3N3CCCC3=O)cn2)cc1,"rat, hepatocytes",,hepatocyte CLint,> 92 µL/min/10⁶ cells
CNS(=O)(=O)c1ccc(Nc2ncc(C(F)(F)F)c([C@H]3CC[C@@](C)(O)CC3)n2)c(C)c1,"rat, liver microsomes",1 µM,scaled CLint,< 21 mL/min/kg
CN1CCN(c2ccc(-c3ccc4nncc(Nc5ccc(OC(F)(F)F)cc5)c4c3)cc2)CC1,"rat, hepatocytes",,hepatocyte CLint,14 µL/min/10⁶ cells
N#Cc1ccc(C[C@H](NC(=O)c2cc3cc(F)ccc3[nH]2)C(=O)N2CCc3ccccc32)cc1,"rat, liver microsomes","10 µM, pH 7.4",microsomal CLint,9.1 µL/min/mg
Cc1cc(S(=O)(=O)NC2CC(N3CC[C@@H](OC4CN(c5cccc6c5n(C)c(=O)n6C5CCC(=O)NC5=O)C4)[C@H](F)C3)C2)ccc1Nc1ncc(C(F)(F)F)c(N2CCC[C@](C)(O)C2)n1 (stereo partly shown),"rat, liver microsomes",1 µM,scaled CLint,23 mL/min/kg
N#Cc1ccc(-c2csc(CNC(=O)[C@H]3CCCN(C(=O)COCCF)C3)n2)cc1,"male Sprague-Dawley rat, liver microsomes",0.5 µM,microsomal CLint,40 µL/min/mg
C[C@]1(O)CCCN(c2nc(Nc3ccc(S(=O)(=O)N[C@@H]4CCN(CC5CCN(c6ccc(C7CCC(=O)NC7=O)cc6F)CC5)C[C@H]4F)cc3F)ncc2C(F)(F)F)C1 (stereo partly shown),"rat, liver microsomes",1 µM,scaled CLint,< 21 mL/min/kg
Cc1ccc(Oc2ccc(NC(=O)CN(C)c3ccccc3N3CCCC3=O)cc2)cc1,"rat, hepatocytes",,hepatocyte CLint,> 92 µL/min/10⁶ cells
Cc1nnc(-c2ccc3ccn(CC(=O)Nc4ccccc4Cl)c3c2)o1,"rat, hepatocytes",,hepatocyte CLint,> 92 µL/min/10⁶ cells
CCOCC(=O)N1CCC[C@H](C(=O)NCc2nc(-c3ccc(C#N)nc3)cs2)C1,"male Sprague-Dawley rat, liver microsomes",0.5 µM,scaled CLint,19 mL/min/kg
Cc1ccc(N(C)c2ccc(NC(=O)CN(C)c3cc(F)ccc3N3CCCC3=O)cc2)cc1,"rat, hepatocytes",,hepatocyte CLint,91 µL/min/10⁶ cells
Cc1ccc(-c2csc(CNC(=O)[C@H]3CCCN(C(=O)[C@H]4CCC(C)(C)O4)[C@H]3C)n2)cn1,"male Sprague-Dawley rat, liver microsomes",0.5 µM,microsomal CLint,197 µL/min/mg
Cc1cc(S(=O)(=O)N[C@H]2CC[C@H](CN3CCN(c4ccc(NC5CCC(=O)NC5=O)cc4F)CC3)CC2)ccc1Nc1ncc(C(F)(F)F)c(N2CCC[C@](C)(O)C2)n1 (stereo partly shown),"rat, liver microsomes",1 µM,scaled CLint,< 21 mL/min/kg
NCCOCC(=O)N1CCC[C@H](C(=O)NCc2nc(-c3ccc(C(F)(F)F)cc3)cs2)C1,"male Sprague-Dawley rat, liver microsomes",0.5 µM,scaled CLint,< 5.6 mL/min/kg
Cc1ccc(N(c2ccc(NC(=O)CN(C)c3ccccc3N3CCCC3=O)cn2)C(C)C)cc1,"rat, hepatocytes",,hepatocyte CLint,86 µL/min/10⁶ cells
N#Cc1ccc(-c2csc(CNC(=O)[C@H]3CCCN(C(=O)COC4CC4)C3)n2)cc1,"male Sprague-Dawley rat, liver microsomes",0.5 µM,microsomal CLint,100 µL/min/mg
Cc1cc(S(=O)(=O)N[C@]2(C)C[C@H](N3CCN(CC4CCN(c5ccc6c(c5F)n(C)c(=O)n6C5CCC(=O)NC5=O)CC4)CC3)C2)ccc1Nc1ncc(C(F)(F)F)c(N2CCC[C@](C)(O)C2)n1 (stereo partly shown),"rat, liver microsomes",1 µM,scaled CLint,< 21 mL/min/kg
CCONC(=O)N1CCC[C@H](C(=O)NCc2nc(-c3ccc(C#N)cc3)cs2)C1,"male Sprague-Dawley rat, hepatocytes",0.5 µM,scaled CLint,41 mL/min/kg
N#Cc1ccc(C[C@H](Nc2nnc(-c3ccc(Br)cc3)s2)C(=O)N2CCc3ccccc32)cc1,"rat, liver microsomes","10 µM, pH 7.4",microsomal CLint,46.2 µL/min/mg
